Measurements as given in ChEMBL document CHEMBL1933057, “Pyrrole alkanoic acid derivatives as nuisance inhibitors of microsomal prostaglandin E2 synthase-1” (Eur J Med Chem, 2012).
Calls of active or inactive are those of the source. The calls are words filed in the database; no cut-off is given here.

The molecules below were run against T1, Prostaglandin E synthase (Homo sapiens) (UniProt O14684) (assay: Inhibition of human recombinant mPGES-1 in assessed as conversion of PGH2 into PGE2 at 10 uM at 20 degC after 5 mins by HPLC-UV analysis in presence of 0.1% Triton X-100). Conditions: not given.
T1 sequence (whole entry): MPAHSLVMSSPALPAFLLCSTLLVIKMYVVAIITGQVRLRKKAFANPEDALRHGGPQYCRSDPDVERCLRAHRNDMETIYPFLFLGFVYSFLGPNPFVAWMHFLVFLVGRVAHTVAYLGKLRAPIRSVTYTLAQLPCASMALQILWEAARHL
Outline: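 Human recombinant mPGES-1 microsomes in Tris buffer (50 mM, pH 7.2) containing 2.5 mM glutathione, with 0.1% Triton X-100 added. Compound in DMSO, 5 min preincubation with enzyme at room temperature, then PGH2 substrate, 5 min reaction at 20 °C. PGE2 formed was quantified by online solid phase extraction HPLC with UV detection.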
For CCCCCCCCCCCC(=O)c1c(C)c(CCC(=O)O)n(C)c1C, the inhibition was “inactive”. In the case of CCCCCCCCCCCC(=O)c1c(C)c(CCC(=O)NS(C)(=O)=O)n(C)c1C, the inhibition is reported as “inactive”. CC(C)c1ccc2c(c1)c(SC(C)(C)C)c(CC(C)(C)C(=O)O)n2Cc1ccc(Cl)cc1 was tested, and the inhibition was 75%. CCCCCCC(Sc1nc(Cl)cc(NCc2ccc(-c3ccccc3)cc2)n1)C(=O)O (stereo not drawn) was tested, and the inhibition was “inactive”. For CCCCCCCCCCCC(=O)c1c(-c2ccccc2)c(CCC(=O)O)n(C)c1C, the inhibition was “inactive”.

Each molecule was assayed against T2, Prostaglandin E synthase (Homo sapiens, UniProt O14684) (assay: Inhibition of mPGES-1 in human A549 cell microsomes assessed as conversion of PGH2 into PGE2 at 0 degC after 5 mins by HPLC-UV analysis). Conditions: not given.
T2 sequence (O14684 whole entry): T1 sequence (whole entry)
Design: species or system Microsome
Outline: (§1)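 Enzyme source was microsomes from A549 cells. Compound was incubated with PGH2 substrate for 5 min at 0 °C. PGE2 formation was monitored by online solid phase extraction HPLC with UV detection. Values are means of at least two independent determinations.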
In the case of CCCCCCCCCCCC(=O)c1c(C)c(CCC(=O)O)n(C)c1C, the IC50 is reported as 800 nM.

Each molecule was assayed against T1, Prostaglandin E synthase (Homo sapiens) (assay: Inhibition of human recombinant mPGES-1 in assessed as conversion of PGH2 into PGE2 at 1 uM at 20 degC after 5 mins by HPLC-UV analysis). Conditions: not given.
Outline: (§2)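 Commercial microsomal human recombinant mPGES-1, diluted about 1:200 in phosphate buffer (50 mM sodium phosphate, 100 mM NaCl, 20% glycerol, pH 7.2). Compound in DMSO added to Tris buffer (50 mM, pH 7.2) with freshly dissolved 2.5 mM reduced glutathione, 5 min, then enzyme, 5 min preincubation at room temperature. PGH2 started reaction, 5 min at room temperature. PGE2 measured by online SPE-HPLC-UV at 195 nm. Reference incubations without enzyme gave non-enzymatic PGE2.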
In the case of CCCCCCCCCCCCc1c(C)c(C(=O)O)n(C)c1C, the inhibition is reported as 37%. For CCCCCCCCOc1ccccc1C(=O)c1c(C)c(CCC(=O)O)n(C)c1C, the inhibition was “inactive”. CCCCCCCCCCCC(=O)c1c(C)c(C(=O)O)n(Cc2ccccc2)c1C gave an inhibition of 65%. CCCCCCCCCCCC(=O)c1c(C)c(CCC(=O)O)n(C)c1C gave an inhibition of 54%. For CCCCCCC(=O)c1c(C)c(CCC(=O)O)n(C)c1C, the inhibition was “inactive”. CCCCCCCCCCCCCCCC(=O)c1c(C)c(CCC(=O)O)n(C)c1C was tested, and the inhibition was 97%. In the case of CCCCCCCC(=O)c1c(C)c(CCC(=O)O)n(C)c1C, the inhibition is reported as “inactive”. CCCCCCCCCCCC(=O)c1c(C)c(CCC(=O)O)n(Cc2ccc(OC)cc2)c1C showed an inhibition of 72%. CCCCCCCCCCCC(=O)c1c(-c2ccccc2)c(CCC(=O)O)n(Cc2ccccc2)c1C gave an inhibition of 64%. CCCCCCCCCCCC(=O)c1cc(C(=O)O)n(C)c1 was tested, and the inhibition was “inactive”. In the case of CCCCCCCOc1cccc(C(=O)c2c(C)c(CCC(=O)O)n(C)c2C)c1, the inhibition is reported as “inactive”. With Cc1c(C(=O)c2ccccc2)c(C)n(C)c1CCC(=O)O the inhibition was “inactive”. With Cc1c(C(=O)c2cccc3ccccc23)c(C)n(C)c1CCC(=O)O the inhibition was “inactive”. For CCCC(=O)c1c(C)c(CCC(=O)O)n(C)c1C, the inhibition was “inactive”. With CCCCCCCCCCCC(=O)c1c(C)[nH]c(CCC(=O)O)c1C the inhibition was 38%. With CCCCCCCCCCCC(=O)c1c(C)[nH]c(C(=O)O)c1C the inhibition was 62%. In the case of CCCCCCCCCCCC(=O)c1cc(CCC(=O)O)n(C)c1, the inhibition is reported as “inactive”. Work on CCCCCCCCCCCC(=O)c1c(C)c(CC(=O)O)n(Cc2ccccc2)c1C yielded an inhibition of 35%. For CCCCCCCCCCCC(=O)c1c(C)c(CCC(N)=O)n(C)c1C, the inhibition was 39%. CCCCCCCCCCCC(=O)c1c(C)c(C(=O)O)n(C)c1C showed an inhibition of 59%. CCCCCCCCCCCC(=O)c1c(C)c(CCC(=O)NN)n(C)c1C gave an inhibition of 35%. CCCCCCCCCCCC(=O)c1c(C)c(C(=O)O)n(-c2ccccc2)c1C showed an inhibition of 99%. For CCCCCCCCCCCC(=O)c1cc(CC(=O)O)n(C)c1, the inhibition was “inactive”. CCCCCCCCCCCC(=O)c1c(C)c(CCC(=O)NS(C)(=O)=O)n(C)c1C was tested, and the inhibition was 52%. CCCCCCCCCCCC(=O)c1c(C)c(CCC(=O)O)n(Cc2ccc(C(=O)O)cc2)c1C was tested, and the inhibition was 27%. With CCCCCCCCCCCC(=O)c1c(C)c(CCCC(=O)O)n(C)c1C the inhibition was 70%. CCCCCCCCCCCC(=O)c1c(C)c(CCC(=O)O)n(Cc2ccc(C(N)=O)cc2)c1C was tested, and the inhibition was 28%. With Cc1c(C(=O)Cc2ccc(-c3ccccc3)cc2)c(C)n(C)c1CCC(=O)O the inhibition was “inactive”. CCCCCCCCCC(=O)c1c(C)c(CCC(=O)O)n(C)c1C was tested, and the inhibition was “inactive”. Work on CCCCCCCCCCCCCC(=O)c1c(C)c(CCC(=O)O)n(C)c1C yielded an inhibition of 91%. For CCCCCCCCCCCC(=O)c1c(C)c(CCC(=O)O)n(-c2ccccc2)c1C, the inhibition was 65%. With Cc1c(C(=O)c2ccc3ccccc3c2)c(C)n(C)c1CCC(=O)O the inhibition was “inactive”. With Cc1c(C(=O)c2ccc(-c3ccccc3)cc2)c(C)n(C)c1CCC(=O)O the inhibition was “inactive”. CCCCCCCCCCCC(=O)c1c(C)c(CCC(=O)O)n(Cc2ccc(O)cc2)c1C gave an inhibition of 53%. Work on CCCCCCCCCCCC(=O)c1c(C)c(CC(=O)O)n(-c2ccccc2)c1C yielded an inhibition of 23%. In the case of CCCCCCCCCCCCCCCCCC(=O)c1c(C)c(CCC(=O)O)n(C)c1C, the inhibition is reported as 97%. With CCCCCCCCCCCC(=O)c1c(-c2ccccc2)c(CCC(=O)O)n(C)c1C the inhibition was 90%. Work on CCCCCCCCCCCC(=O)c1c(C)[nH]c(CC(=O)O)c1C yielded an inhibition of 17%. For Cc1c(C(=O)CCc2ccccc2)c(C)n(C)c1CCC(=O)O, the inhibition was “inactive”. CCCCCCCCCCCC(=O)c1c(C)c(CCC(=O)O)n(Cc2ccc(Cl)cc2)c1C was tested, and the inhibition was 78%. With CCCCCCCCCCCC(=O)c1c(C)c(CC(=O)O)n(C)c1C the inhibition was 22%. In the case of CCCCCCCCCCCC(=O)c1c(C)c(CCC(=O)O)n(Cc2ccc(C)cc2)c1C, the inhibition is reported as 52%. With CCCCCCCCCCCC(=O)c1c(C)c(CCC(=O)NS(=O)(=O)c2ccccc2)n(C)c1C the inhibition was 77%. For CCCCCCCCCCCC(=O)c1c(C)c(CCC#N)n(C)c1C, the inhibition was 22%. CCCCCCCCCCCC(=O)c1c(C)c(CCC(=O)O)n(Cc2ccccc2)c1C showed an inhibition of 62%. Molecule CCCCCCOc1ccc(C(=O)c2c(C)c(CCC(=O)O)n(C)c2C)cc1 has an inhibition of 32%.

Each molecule was assayed against T2, Prostaglandin E synthase (assay: Inhibition of human recombinant mPGES-1 in assessed as conversion of PGH2 into PGE2 at 20 degC after 5 mins by HPLC-UV analysis). Conditions: not given.
Outline: as §2, with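 “temperature.” for “temperature. PGE2 measured by online SPE-HPLC-UV at 195 nm. Reference incubations without enzyme gave non-enzymatic PGE2.”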
Molecule CCCCCCCCCCCC(=O)c1c(C)c(CCC(=O)O)n(C)c1C has an IC50 of 670 nM. CCCCCCCCCCCC(=O)c1c(C)c(CCC(=O)NS(C)(=O)=O)n(C)c1C gave an IC50 of 600 nM. CCCCCCCCCCCC(=O)c1c(-c2ccccc2)c(CCC(=O)O)n(C)c1C showed an IC50 of 140 nM.

These molecules were tested against T1, Prostaglandin E synthase (Homo sapiens) (assay: Inhibition of mPGES-1 in human A549 cell microsomes assessed as conversion of PGH2 into PGE2 at 3.3 uM at 0 degC after 5 mins by HPLC-UV analysis). Conditions: Microsome.
Outline: as §1
CCCCCCCCOc1ccccc1C(=O)c1c(C)c(CCC(=O)O)n(C)c1C showed an inhibition of 23%. CCCCCCCCCCCC(=O)c1c(C)c(CCC(=O)O)n(C)c1C was tested, and the inhibition was 74%. CCCCCCC(=O)c1c(C)c(CCC(=O)O)n(C)c1C was tested, and the inhibition was “inactive”. For CCCCCCCCCCCCCCCC(=O)c1c(C)c(CCC(=O)O)n(C)c1C, the inhibition was 35%. CCCCCCCC(=O)c1c(C)c(CCC(=O)O)n(C)c1C gave an inhibition of 55%. Work on CCCCCCCOc1cccc(C(=O)c2c(C)c(CCC(=O)O)n(C)c2C)c1 yielded an inhibition of 67%. For Cc1c(C(=O)c2ccccc2)c(C)n(C)c1CCC(=O)O, the inhibition was “inactive”. For Cc1c(C(=O)c2cccc3ccccc23)c(C)n(C)c1CCC(=O)O, the inhibition was “inactive”. CCCC(=O)c1c(C)c(CCC(=O)O)n(C)c1C was tested, and the inhibition was “inactive”. With CCCCCCCCCC(=O)c1c(C)c(CCC(=O)O)n(C)c1C the inhibition was 62%. Molecule CCCCCCCCCCCCCC(=O)c1c(C)c(CCC(=O)O)n(C)c1C has an inhibition of 63%. With Cc1c(C(=O)c2ccc3ccccc3c2)c(C)n(C)c1CCC(=O)O the inhibition was “inactive”. In the case of Cc1c(C(=O)c2ccc(-c3ccccc3)cc2)c(C)n(C)c1CCC(=O)O, the inhibition is reported as “inactive”. With CCCCCCCCCCCCCCCCCC(=O)c1c(C)c(CCC(=O)O)n(C)c1C the inhibition was “inactive”. With Cc1c(C(=O)CCc2ccccc2)c(C)n(C)c1CCC(=O)O the inhibition was “inactive”. CCCCCCOc1ccc(C(=O)c2c(C)c(CCC(=O)O)n(C)c2C)cc1 was tested, and the inhibition was 64%.

These molecules were tested against T2, Prostaglandin E synthase (assay: Inhibition of mPGES-1). Conditions: not given.
Outline: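 PGH2 was the substrate, and reactions ran for 5 min. One version used microsomes from A549 cells at 0 °C. The other used commercial microsomes containing human recombinant mPGES-1, at 20 °C or room temperature, in 50 mM Tris pH 7.2 with 2.5 mM GSH. PGE2 formed was measured by online solid-phase extraction HPLC with UV detection.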
With CCCCCCCCCCCC(=O)c1c(C)c(CCC(=O)O)n(C)c1C the IC50 was 800 nM. CS(=O)(=O)Nc1ccc([N+](=O)[O-])cc1OC1CCCCC1 [NS-398] was tested, and the IC50 was 10000 nM.
